Data reported in ChEMBL document CHEMBL3124870, “Discovery and characterization of potent thiazoles versus methicillin- and vancomycin-resistant Staphylococcus aureus” (J Med Chem, 2014).
≈ marks a conversion by molar mass, not a printed value.

Tests used:
Staphylococcus aureus [1] = experiment: Antibacterial activity against methicillin-resistant Staphylococcus aureus USA200 assessed as inhibition of visible growth by broth microdilution method; format: functional
Caco-2 [2] = experiment: Apparent permeability across basolateral to apical to side in human Caco2 cells at 10 microM for 2 hrs by LC-MS/MS analysis; format: ADME, cell-based; settings: caco-2, 2 h
Caco-2 [3] = experiment: Efflux ratio of apparent permeability from basolateral to apical side over apical to basolateral side in human Caco2 cells at 10 microM for 2 hrs by LC-MS/MS analysis; format: ADME, cell-based; settings: caco-2, 2 h
How it was run: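 Caco-2 monolayer permeability was run under slightly acidic conditions, with the compound at 10 μM. Transfer was measured in the apical-to-basolateral and basolateral-to-apical directions. The efflux ratio was taken as B→A over A→B permeability.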

Staphylococcus aureus [4] = experiment: Antibacterial activity against vancomycin-intermediate Staphylococcus aureus LIM 3 assessed as inhibition of visible growth by broth microdilution method; format: functional
Staphylococcus aureus [5] = experiment: Antibacterial activity against methicillin-resistant Staphylococcus aureus USA700 assessed as inhibition of visible growth by broth microdilution method; format: functional
Staphylococcus aureus [6] = experiment: Antibacterial activity against methicillin-resistant Staphylococcus aureus NRS194 assessed as inhibition of visible growth by broth microdilution method; format: functional
Staphylococcus aureus [7] = experiment: Antibacterial activity against methicillin-resistant Staphylococcus aureus USA300 assessed as inhibition of visible growth by broth microdilution method; format: functional
Staphylococcus aureus [8] = experiment: Antibacterial activity against vancomycin-intermediate Staphylococcus aureus ATCC 700699 assessed as inhibition of visible growth by broth microdilution method; format: functional
Staphylococcus aureus [9] = experiment: Bactericidal activity against methicillin-resistant Staphylococcus aureus USA300 assessed as time required to complete elimination of bacteria by 3-log10 by time-kill assay; format: functional
How it was run: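 Viable counts (CFU) followed over a 12-hour window; endpoint is a 3-log10 fall in CFU.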

[10] = Aqueous solubility of compound in phosphate buffer assessed as solubility limit after 2 hrs by turbidity analysis; format: physicochemical
Staphylococcus aureus [11] = experiment: Antibacterial activity against methicillin-resistant Staphylococcus aureus USA400 assessed as inhibition of visible growth by broth microdilution method; format: functional
Staphylococcus aureus [12] = experiment: Antibacterial activity against vancomycin-intermediate Staphylococcus aureus HIP07256 assessed as inhibition of visible growth by broth microdilution method; format: functional
MDCK [13] = experiment: Apparent permeability from basolateral to apical side in MDCK cells expressing MDR1 for 2 hrs by LC-MS/MS analysis; format: ADME, cell-based, Canis lupus familiaris; settings: dog
Staphylococcus aureus [14] = experiment: Antibacterial activity against vancomycin-resistant Staphylococcus aureus assessed as inhibition of visible growth by broth microdilution method; format: functional
MDCK [15] = experiment: Apparent permeability from apical to basolateral side in MDCK cells expressing MDR1 for 2 hrs by LC-MS/MS analysis; format: ADME, cell-based, Canis lupus familiaris; settings: dog
Staphylococcus aureus [16] = experiment: Antibacterial activity against methicillin-resistant Staphylococcus aureus NRS108 assessed as inhibition of visible growth by broth microdilution method; format: functional
Staphylococcus aureus [17] = experiment: Antibacterial activity against methicillin-resistant Staphylococcus aureus USA800 assessed as inhibition of visible growth by broth microdilution method; format: functional
Staphylococcus aureus [18] = experiment: Antibacterial activity against methicillin-resistant Staphylococcus aureus USA1100 assessed as inhibition of visible growth by broth microdilution method; format: functional
Staphylococcus aureus [19] = experiment: Antibacterial activity against methicillin-resistant Staphylococcus aureus USA100 assessed as inhibition of visible growth by broth microdilution method; format: functional
Staphylococcus aureus [20] = experiment: Antibacterial activity against methicillin-resistant Staphylococcus aureus NRS119 assessed as inhibition of visible growth by broth microdilution method; format: functional
Staphylococcus aureus [21] = experiment: Antibacterial activity against methicillin-resistant Staphylococcus aureus NRS107 assessed as inhibition of visible growth by broth microdilution method; format: functional
Staphylococcus aureus [22] = experiment: Antibacterial activity against methicillin-resistant Staphylococcus aureus USA500 assessed as inhibition of visible growth by broth microdilution method; format: functional
MDCK [23] = experiment: Efflux ratio of apparent permeability from basolateral to apical side over apical to basolateral side in MDCK cells expressing MDR1 for 2 hrs by LC-MS/MS analysis; format: ADME, cell-based, Canis lupus familiaris; settings: dog
How it was run: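 Madin-Darby canine kidney cells transfected to overexpress MDR1 (P-glycoprotein 1). Apparent permeability (Papp, cm/sec) was measured in both the apical-to-basolateral and basolateral-to-apical directions. The efflux ratio was taken as Papp(B→A)/Papp(A→B).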

Staphylococcus aureus [24] = experiment: Antibacterial activity against methicillin-resistant Staphylococcus aureus USA1000 assessed as inhibition of visible growth by broth microdilution method; format: functional
Staphylococcus aureus [25] = experiment: Antibacterial activity against methicillin-resistant Staphylococcus aureus ATCC 43300 assessed as inhibition of visible growth by broth microdilution method; format: functional
HeLa = experiment: Cytotoxicity against human HeLa cells assessed as cell viability at 11 ug/ml by MTS assay; format: cell-based
Liver microsome = experiment: Half life in human liver microsomes by LC-MS/MS analysis; format: ADME

Q: Which MIC (Staphylococcus aureus [1]) does the source give for `CCCCc1ccc(-c2nc(C)c(/C(C)=N/NC(=N)N)s2)cc1` here?
A: 2.8 µg/mL (≈ 8.5 µM)

Q: What about the Papp (Caco-2 [2]) of the same compound?
A: 2.2 ×10⁻⁶ cm/s

Q: And the Ratio (Caco-2 [3])?
A: > 2

Q: What about the MIC (Staphylococcus aureus [4]) of the same compound?
A: 1.4 µg/mL (≈ 4.25 µM)

Q: What about the MIC (Staphylococcus aureus [5]) of the same compound?
A: 1.8 µg/mL (≈ 5.46 µM)

Q: And the MIC (Staphylococcus aureus [6])?
A: 1.4 µg/mL (≈ 4.25 µM)

Q: And the MIC (Staphylococcus aureus [7])?
A: 1.4 µg/mL (≈ 4.25 µM)

Q: What about the MIC (Staphylococcus aureus [8]) of the same compound?
A: 1.4 µg/mL (≈ 4.25 µM)

Q: What about the Time (Staphylococcus aureus [9]) of the same compound?
A: 2 h

Q: And the solubility kinetic at 2 h [10]?
A: 62.6 µM (≈ 20.6 µg/mL)

Q: What about the MIC (Staphylococcus aureus [11]) of the same compound?
A: 1.4 µg/mL (≈ 4.25 µM)

Q: What about the MIC (Staphylococcus aureus [12]) of the same compound?
A: 1.4 µg/mL (≈ 4.25 µM)

Q: What about the Papp (MDCK [13]) of the same compound?
A: 3.6 ×10⁻⁶ cm/s

Q: And the MIC (Staphylococcus aureus [14])?
A: 1.4 µg/mL (≈ 4.25 µM)

Q: And the Papp (MDCK [15])?
A: 0.7 ×10⁻⁶ cm/s

Q: And the MIC (Staphylococcus aureus [16])?
A: 1.4 µg/mL (≈ 4.25 µM)

Q: What about the MIC (Staphylococcus aureus [17]) of the same compound?
A: 2.3 µg/mL (≈ 6.98 µM)

Q: And the MIC (Staphylococcus aureus [18])?
A: 2.8 µg/mL (≈ 8.5 µM)

Q: What about the MIC (Staphylococcus aureus [19]) of the same compound?
A: 5.5 µg/mL (≈ 16.7 µM)

Q: What about the MIC (Staphylococcus aureus [20]) of the same compound?
A: 1.4 µg/mL (≈ 4.25 µM)

Q: What about the MIC (Staphylococcus aureus [21]) of the same compound?
A: 1.4 µg/mL (≈ 4.25 µM)

Q: What about the MIC (Staphylococcus aureus [22]) of the same compound?
A: 1.4 µg/mL (≈ 4.25 µM)

Q: And the Ratio (MDCK [23])?
A: 5

Q: What about the MIC (Staphylococcus aureus [24]) of the same compound?
A: 1.4 µg/mL (≈ 4.25 µM)

Q: What about the MIC (Staphylococcus aureus [25]) of the same compound?
A: 2.8 µg/mL (≈ 8.5 µM)

Q: And the Activity (HeLa)?
A: Non-toxic

Q: What about the t1/2 (Liver microsome) of the same compound?
A: 28.8 min
